Laboratory results reported in paper PMC7502546 (ACS chemical biology, 2020).
Like-named read-outs stand apart in the source and are kept apart here.

Key:
CaV1.3 channels [1] = details: magnitude and selectivity dependent on auxiliary β subunit; cited from earlier work
SN dopaminergic neurons [2] = experiment: mito-roGFP mitochondrial oxidant stress in ex vivo brain slices; assay type: cell-based, mouse
[3] = test system: SN dopaminergic neuron from an adult Cav1.3-KO mouse; experiment: Voltage clamp of SN dopaminergic neurons from Cav1.3-KO mouse; assay type: cell-based; details: cp-PYT 50 μM; CaV1.3 knockout mouse
Procedure, shortened: (§1)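 SN dopaminergic neurons were acutely isolated from brain slices of young adult (P25) wild-type or CaV1.3 ([…]) knockout mice. Whole-cell voltage clamp used Ba2+ as charge carrier, with voltage ramps from −70 mV to +30 mV. Test compound was applied at 5 μM and 50 μM on wild-type cells and 50 μM on knockout cells. Maximum calcium permeability was compared by Mann-Whitney test.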

CaV1.3 = assay type: cell-based, rat; details: for percent inhibition of evoked currents (median): wild-type CaV1.3, step −80 mV to 0 mV; for percentage inhibition of CaV1.3 peak currents (median): test step to 0 mV
Procedure, shortened: (§2)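 Rat α1D (wild type or point mutants made by site-directed mutagenesis, sequence-verified) was transiently co-transfected with CaVβ3 and CaVα2δ-1 at 1:1:1 into tsA201 cells, with 1/40 (w/w) GFP. GFP-positive cells were whole-cell clamped 48 h later at 22–25 °C. External solution held 10 mM BaCl2 (pH 7.4); internal was NMG-based with 5 mM BAPTA. DMSO stocks were diluted into barium solution and perfused. Median percent inhibition was reported.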

CaV1.2-V1063M+I1183V = CaV1.2-V1063M+I1183V (Oryctolagus cuniculus, UniProt P15381, I1183V/V1063M); experiment: Whole-cell patch clamp, CaV1.2-V1063M+I1183V channels; assay type: cell-based, rabbit; details: read-out: percent inhibition of evoked currents
CaV1.2-V1063M+I1183V, sequence (P15381 whole entry V1063M/I1183V): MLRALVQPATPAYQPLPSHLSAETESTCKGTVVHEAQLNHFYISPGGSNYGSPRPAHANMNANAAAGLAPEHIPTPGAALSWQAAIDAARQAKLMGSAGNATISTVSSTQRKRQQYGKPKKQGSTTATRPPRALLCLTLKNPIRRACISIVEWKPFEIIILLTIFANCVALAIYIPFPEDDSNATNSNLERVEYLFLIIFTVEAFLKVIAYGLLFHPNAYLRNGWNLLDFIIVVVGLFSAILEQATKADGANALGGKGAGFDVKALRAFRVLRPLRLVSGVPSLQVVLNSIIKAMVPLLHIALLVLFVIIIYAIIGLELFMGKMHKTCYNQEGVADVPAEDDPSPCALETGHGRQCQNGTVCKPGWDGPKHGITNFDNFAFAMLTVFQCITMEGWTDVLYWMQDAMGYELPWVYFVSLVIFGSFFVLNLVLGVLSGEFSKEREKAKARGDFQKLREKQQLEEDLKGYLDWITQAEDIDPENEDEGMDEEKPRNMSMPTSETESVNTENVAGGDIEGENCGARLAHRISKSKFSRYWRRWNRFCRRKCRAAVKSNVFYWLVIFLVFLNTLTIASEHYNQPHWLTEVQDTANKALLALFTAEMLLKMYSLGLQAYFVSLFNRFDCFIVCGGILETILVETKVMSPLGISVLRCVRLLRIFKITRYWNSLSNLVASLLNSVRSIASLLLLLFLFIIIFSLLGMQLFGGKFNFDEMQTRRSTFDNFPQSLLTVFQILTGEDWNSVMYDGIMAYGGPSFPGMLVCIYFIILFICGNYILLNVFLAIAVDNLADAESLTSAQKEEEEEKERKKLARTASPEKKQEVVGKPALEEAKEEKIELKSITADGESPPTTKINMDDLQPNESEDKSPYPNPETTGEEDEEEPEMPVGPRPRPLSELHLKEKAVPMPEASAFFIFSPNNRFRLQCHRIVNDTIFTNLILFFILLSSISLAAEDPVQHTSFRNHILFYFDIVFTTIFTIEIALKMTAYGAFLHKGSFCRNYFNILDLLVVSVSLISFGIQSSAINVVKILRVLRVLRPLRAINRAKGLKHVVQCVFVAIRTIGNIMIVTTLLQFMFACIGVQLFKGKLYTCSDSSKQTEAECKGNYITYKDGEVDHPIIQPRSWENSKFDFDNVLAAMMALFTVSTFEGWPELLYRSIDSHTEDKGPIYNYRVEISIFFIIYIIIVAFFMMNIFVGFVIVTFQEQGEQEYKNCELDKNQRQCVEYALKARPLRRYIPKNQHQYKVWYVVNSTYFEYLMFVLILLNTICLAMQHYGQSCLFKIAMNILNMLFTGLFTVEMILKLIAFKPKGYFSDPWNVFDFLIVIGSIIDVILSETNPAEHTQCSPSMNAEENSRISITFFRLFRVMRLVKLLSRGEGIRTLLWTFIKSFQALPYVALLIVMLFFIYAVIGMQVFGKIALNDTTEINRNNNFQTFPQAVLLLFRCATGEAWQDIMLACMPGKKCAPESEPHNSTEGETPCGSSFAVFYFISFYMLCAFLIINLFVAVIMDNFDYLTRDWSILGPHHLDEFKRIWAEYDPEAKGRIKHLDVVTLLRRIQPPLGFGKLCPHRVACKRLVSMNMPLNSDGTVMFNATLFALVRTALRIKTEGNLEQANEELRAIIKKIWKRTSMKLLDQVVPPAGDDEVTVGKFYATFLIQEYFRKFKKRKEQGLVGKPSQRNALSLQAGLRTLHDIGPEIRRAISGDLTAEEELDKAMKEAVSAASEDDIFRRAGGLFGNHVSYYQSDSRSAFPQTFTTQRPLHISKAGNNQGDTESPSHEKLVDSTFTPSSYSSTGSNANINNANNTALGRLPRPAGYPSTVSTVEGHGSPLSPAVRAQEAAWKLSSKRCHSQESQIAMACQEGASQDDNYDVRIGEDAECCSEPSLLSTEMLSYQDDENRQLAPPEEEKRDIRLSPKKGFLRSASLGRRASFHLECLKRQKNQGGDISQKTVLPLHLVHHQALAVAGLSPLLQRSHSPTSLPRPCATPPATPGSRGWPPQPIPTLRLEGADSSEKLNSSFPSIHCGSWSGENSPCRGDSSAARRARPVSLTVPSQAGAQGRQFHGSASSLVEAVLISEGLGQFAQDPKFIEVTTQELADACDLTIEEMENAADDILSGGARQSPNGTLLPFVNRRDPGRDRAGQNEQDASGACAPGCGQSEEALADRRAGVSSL
CaV1.2-V1063M+I1183V, sequence (P54287 whole entry partner): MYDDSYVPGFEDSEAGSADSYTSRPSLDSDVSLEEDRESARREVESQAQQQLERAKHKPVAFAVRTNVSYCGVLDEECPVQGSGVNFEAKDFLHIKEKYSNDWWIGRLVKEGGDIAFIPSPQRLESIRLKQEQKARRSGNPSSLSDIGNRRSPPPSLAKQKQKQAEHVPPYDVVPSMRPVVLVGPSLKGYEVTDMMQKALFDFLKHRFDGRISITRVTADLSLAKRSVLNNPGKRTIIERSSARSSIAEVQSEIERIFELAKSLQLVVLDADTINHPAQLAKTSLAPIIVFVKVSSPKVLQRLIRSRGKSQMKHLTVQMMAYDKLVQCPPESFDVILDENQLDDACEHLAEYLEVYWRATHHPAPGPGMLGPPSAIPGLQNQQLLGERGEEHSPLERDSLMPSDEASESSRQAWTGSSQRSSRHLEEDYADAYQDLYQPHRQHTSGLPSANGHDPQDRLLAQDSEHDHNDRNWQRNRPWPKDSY
CaV1.2-V1063M+I1183V, sequence (P54290 25-944 partner limits assumed): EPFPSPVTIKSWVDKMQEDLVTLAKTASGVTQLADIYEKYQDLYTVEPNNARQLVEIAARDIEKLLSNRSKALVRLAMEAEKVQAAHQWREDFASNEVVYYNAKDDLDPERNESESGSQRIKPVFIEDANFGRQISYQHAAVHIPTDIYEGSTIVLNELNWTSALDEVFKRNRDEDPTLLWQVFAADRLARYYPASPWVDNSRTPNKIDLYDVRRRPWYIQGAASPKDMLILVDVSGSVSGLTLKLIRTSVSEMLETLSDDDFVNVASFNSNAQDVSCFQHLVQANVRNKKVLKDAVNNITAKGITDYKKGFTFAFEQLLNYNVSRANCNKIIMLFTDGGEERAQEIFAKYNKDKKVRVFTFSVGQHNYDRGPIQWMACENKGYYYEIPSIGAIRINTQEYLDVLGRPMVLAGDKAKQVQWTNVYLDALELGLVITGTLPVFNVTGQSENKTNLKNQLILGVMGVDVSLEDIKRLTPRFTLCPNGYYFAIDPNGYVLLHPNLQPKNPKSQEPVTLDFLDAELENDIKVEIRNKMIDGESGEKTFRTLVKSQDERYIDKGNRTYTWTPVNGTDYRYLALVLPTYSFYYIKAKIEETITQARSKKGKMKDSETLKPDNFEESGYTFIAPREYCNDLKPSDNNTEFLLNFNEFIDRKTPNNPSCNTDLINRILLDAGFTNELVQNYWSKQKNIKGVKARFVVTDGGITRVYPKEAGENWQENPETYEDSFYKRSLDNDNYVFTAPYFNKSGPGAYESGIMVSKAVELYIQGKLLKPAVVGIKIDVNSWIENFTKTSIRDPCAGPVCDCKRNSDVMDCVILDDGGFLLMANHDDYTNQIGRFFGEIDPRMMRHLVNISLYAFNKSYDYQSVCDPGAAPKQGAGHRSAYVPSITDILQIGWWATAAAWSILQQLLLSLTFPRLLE
CaV1.2-V1063M+I1183V, sequence (P54290 945-1091 partner limits assumed): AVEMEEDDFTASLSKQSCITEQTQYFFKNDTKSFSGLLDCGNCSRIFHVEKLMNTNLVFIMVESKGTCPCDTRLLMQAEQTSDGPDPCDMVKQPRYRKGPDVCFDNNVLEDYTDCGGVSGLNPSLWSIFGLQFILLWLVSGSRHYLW

CaV1.2-V1063I = CaV1.2-V1063I (Oryctolagus cuniculus, UniProt P15381, V1063I); experiment: Whole-cell patch clamp, CaV1.2-V1063I channels; assay type: cell-based, rabbit; details: read-out: percent inhibition of evoked currents (median)
CaV1.2-V1063L = CaV1.2-V1063L (Oryctolagus cuniculus, UniProt P15381, V1063L); experiment: Whole-cell patch clamp, CaV1.2-V1063L channels; assay type: cell-based, rabbit; details: read-out: percent inhibition of evoked currents (median)
CaV1.3-V1198I = CaV1.3-V1198I (Rattus norvegicus, UniProt P27732, V1198I); experiment: Whole-cell patch clamp, CaV1.3-V1198I channels; assay type: cell-based; details: read-out: percent inhibition of evoked currents
Procedure, shortened: as §2

CaV1.3-M1078I = experiment: Whole-cell patch clamp, CaV1.3-M1078I channels; assay type: cell-based, rat
Procedure, shortened: as §2

CaV1.2-V1063K = CaV1.2-V1063K (Oryctolagus cuniculus, UniProt P15381, V1063K); experiment: Whole-cell patch clamp, CaV1.2-V1063K channels; assay type: cell-based, rabbit
CaV1.2 (wild-type) = CaV1.2 (wild-type) (Oryctolagus cuniculus, UniProt P15381); experiment: Whole-cell patch clamp, wild-type CaV1.2 channels; assay type: cell-based, rabbit; details: rabbit, pH 7.4
SN dopaminergic neurons [4] = assay type: cell-based, mice; details: cp-PYT 50 μM; ex vivo brain slice
Procedure, shortened: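 Ex vivo brain slices from young adult mice were used. SN dopaminergic neurons were whole-cell patched and filled through the pipette with Alexa568 (20 μM) and Fluo-4 (200 μM). Two-photon laser scanning microscopy imaged Ca2+ along a dendrite while somatic voltage was recorded, before and after test compound application. Fluo-4 fluorescence was normalized to baseline (F0).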

CaV1.3-M1078L = CaV1.3-M1078L (Rattus norvegicus, UniProt P27732, M1078L); experiment: Whole-cell patch clamp, CaV1.3-M1078L channels; assay type: cell-based; details: read-out: percent inhibition of evoked currents (median)
Procedure, shortened: as §2

CaV1.3-M1078V = experiment: Whole-cell patch clamp, CaV1.3-M1078V channels; assay type: cell-based, rat; details: for percent inhibition of evoked currents (median): CaV1.3-M1078V
Procedure, shortened: as §2

CaV1.2-I1183V = CaV1.2-I1183V (Oryctolagus cuniculus, UniProt P15381, I1183V); experiment: Whole-cell patch clamp, CaV1.2-I1183V channels; assay type: cell-based, rabbit; details: read-out: percent inhibition of evoked currents
CaV1.2-I1183V, sequence (P15381 whole entry I1183V): as the sequence (P15381 whole entry V1063M/I1183V) above, with M1063V counted along it
CaV1.2-I1183V, sequence (P54287 whole entry partner): as the sequence (P54287 whole entry partner) above
CaV1.2-I1183V, sequence (P54290 25-944 partner limits assumed): as the sequence (P54290 25-944 partner limits assumed) above
CaV1.2-I1183V, sequence (P54290 945-1091 partner limits assumed): as the sequence (P54290 945-1091 partner limits assumed) above

[5] = test system: Cav1.3 calcium channels in adult SN dopaminergic (DA) neurons; experiment: Voltage clamp of acutely isolated SN dopaminergic neurons from WT mice; assay type: cell-based
Procedure, shortened: as §1

CaV1.3 channels [6] = details: micromolar concentrations; cited from earlier work
[7] = rodents; cited from earlier work
CaV1.3-T1081Y = experiment: Whole-cell patch clamp, CaV1.3-T1081Y channels; assay type: cell-based, rat
Procedure, shortened: as §2

CaV1.3 LTCCs = CaV1.3 LTCCs (Rattus norvegicus, UniProt P27732); experiment: Equilibrium binding / displacement of 3H2-SKP004D11 in HEK293 membranes
CaV1.3 LTCCs, sequence (P27732 921-1530 limits assumed): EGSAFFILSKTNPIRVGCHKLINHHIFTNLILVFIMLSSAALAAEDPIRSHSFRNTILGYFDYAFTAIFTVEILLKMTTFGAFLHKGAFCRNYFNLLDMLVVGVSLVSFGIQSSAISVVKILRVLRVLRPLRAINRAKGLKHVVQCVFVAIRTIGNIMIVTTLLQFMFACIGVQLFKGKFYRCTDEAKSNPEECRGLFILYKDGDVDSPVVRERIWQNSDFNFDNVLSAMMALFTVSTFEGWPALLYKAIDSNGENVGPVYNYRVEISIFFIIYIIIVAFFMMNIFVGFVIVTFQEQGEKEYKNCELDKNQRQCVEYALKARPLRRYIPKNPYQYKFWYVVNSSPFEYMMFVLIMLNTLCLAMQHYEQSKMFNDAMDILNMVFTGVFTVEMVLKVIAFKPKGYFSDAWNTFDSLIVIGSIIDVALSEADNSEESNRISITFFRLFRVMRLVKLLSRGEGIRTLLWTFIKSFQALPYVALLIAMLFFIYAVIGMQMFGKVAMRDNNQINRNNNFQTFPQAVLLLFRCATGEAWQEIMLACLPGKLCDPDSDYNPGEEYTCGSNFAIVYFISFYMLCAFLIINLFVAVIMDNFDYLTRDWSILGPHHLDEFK
Procedure, shortened: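 Membranes came from HEK-293 cells stably expressing CaV1.3 α1D/β3/α2δ-1. They were washed in 40 mM HEPES, 100 mM NaCl, pH 8.0, homogenized on ice, and pelleted three times at 100,000 × g, 4 °C. Each reaction held 3.0 nM tritiated pyrimidinetrione ligand, 0.1–0.4 mg/mL protein, and unlabeled competitor, incubated 90 min at room temperature. Samples were filtered on GF/C and scintillation counted. Nonspecific binding used a saturating cold ligand. Ki came from a Langmuir fit plus Cheng-Prusoff; Kd came from a Scatchard plot (n = 4).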

CaV1.3-M1078K = CaV1.3-M1078K (Rattus norvegicus, UniProt P27732, M1078K); experiment: Whole-cell patch clamp, CaV1.3-M1078K channels; assay type: cell-based; details: read-out: percent inhibition of evoked currents (median)
Procedure, shortened: as §2

CaV1.2-V1063M = CaV1.2-V1063M (Oryctolagus cuniculus, UniProt P15381, V1063M); experiment: Whole-cell patch clamp, CaV1.2-V1063M channels; assay type: cell-based, rabbit; details: read-out: percent inhibition of evoked currents (median)
[8] = test system: CaV1.3 channels over CaV1.2 channels; details: cited from earlier work
CaV1.2 = CaV1.2 (Oryctolagus cuniculus, UniProt P15381); experiment: Whole-cell patch clamp, wild-type CaV1.2 channels; assay type: cell-based, rabbit; details: read-out: percent inhibition of evoked currents (median)

In the case of `O=C1CC(=O)N(C2CCCC2)C(=O)N1CCc1cccc(Cl)c1` [cp-PYT, 1-(3-chlorophenethyl)-3-cyclopentylpyrimidine-2,4,6-trione], the “inhibition of CaV1.3 channels” value (CaV1.3 channels [1]) is listed as “did inhibit”, the mitochondrial oxidant stress (SN dopaminergic neurons [2]; cp-PYT 50 μM bath application) is listed as “significantly diminished” and the “effect on whole cell Ba2+ currents” value [3] is listed as “no effect”. For the same molecule, the “percent inhibition of evoked currents (median)” value (from here on “percent inhibition”) (CaV1.3; 100 μM cp-PYT) was 60%, the “percentage inhibition of CaV1.3 peak currents (median)” value (from here on “percentage inhibition”) (CaV1.3; cp-PYT 10 μM, VH −50 mV) was 46% and the “percentage inhibition” value (CaV1.3; cp-PYT 10 μM, VH −80 mV) was 26%. The “tail current kinetics / channel deactivation rates” value (CaV1.3; cp-PYT 10 μM, step back to −80 mV) was “did not alter”, the tail current kinetics (CaV1.3; cp-PYT 50 μM, step back to −80 mV) was “slowed” and the inhibition at 100 µM (CaV1.2-V1063M+I1183V) was 32%. It also gave an inhibition at 100 µM (CaV1.2-V1063I) of 48%, an inhibition at 100 µM (CaV1.2-V1063L) of 35% and an inhibition at 100 µM (CaV1.3-V1198I) of 45%. For the same molecule, the “percent inhibition” value (CaV1.3-M1078I; 100 μM cp-PYT) was 37%, the inhibition at 100 µM (CaV1.2-V1063K; read-out: percent inhibition of evoked currents) was 40% and the inhibition at 100 µM (CaV1.2 (wild-type)) was 21%. For the same molecule, the “dendritic Ca2+ oscillations” value (SN dopaminergic neurons [4]) was “significantly reduced”, the effect on pacemaking (SN dopaminergic neurons [4]) was “no effect” and the inhibition at 100 µM (CaV1.3-M1078L) was 31%. The “percent inhibition” value (CaV1.3-M1078V; 100 μM cp-PYT) was 4%, the “tail currents in M1078V mutant channels” value (CaV1.3-M1078V; cp-PYT (100 μM) in text) was “slowing of tail currents persisted” and the inhibition at 100 µM (CaV1.2-I1183V) was 12%. For the same molecule, the “inhibition of whole cell Ba2+ currents” value ([5]; cp-PYT 5 μM, voltage ramps −70 mV to +30 mV, WT mice) was “modest inhibition”, the “inhibition of whole cell Ba2+ currents” value ([5]; cp-PYT 50 μM, WT mouse) was “inhibition” and the “deactivation of tail currents” value (CaV1.3 channels [6]) was “slowed”. The “reinstatement of alcohol- and cocaine-seeking” value [7] was “disrupt”, the “percent inhibition” value (CaV1.3-T1081Y; 100 μM cp-PYT) was 2% and the “displacement of tritiated D11 binding” value (CaV1.3 LTCCs; equilibrium membrane binding) was “displaced”. The inhibition at 100 µM (CaV1.3-M1078K) was 58%, the inhibition at 100 µM (CaV1.2-V1063M) was 47% and the “selectivity for inhibition of CaV1.3 channels over CaV1.2 channels” value [8] was “highly selective”.
With `COC(=O)C1=C(C)NC(C)=C(C(=O)OC(C)C)C1c1cccc2nonc12` (centres unmarked) [isradipine, reference compound] the mitochondrial oxidant stress (SN dopaminergic neurons [2]; isradipine 1 μM) was “diminished”, the “percent inhibition” value (CaV1.3; 5 μM isradipine) was 90% and the “percentage inhibition” value (CaV1.3; isradipine 100 nM (Fig. 4a legend), VH −50 mV) was 92%. For the same molecule, the “percentage inhibition” value (CaV1.3; isradipine 100 nM (Fig. 4a legend), VH −80 mV) was 43%, the inhibition at 5 µM (CaV1.2-V1063M+I1183V) was 93% and the inhibition at 5 µM (CaV1.2-V1063I) was 91%. The inhibition at 5 µM (CaV1.2-V1063L) was 95%, the inhibition at 5 µM (CaV1.3-V1198I) was 94% and the “percent inhibition” value (CaV1.3-M1078I; 5 μM isradipine) was 85%. It also gave an inhibition at 5 µM (CaV1.2-V1063K; read-out: percent inhibition of evoked currents (median)) of 72%, an inhibition at 5 µM (CaV1.2) of 78% and an inhibition at 5 µM (CaV1.3-M1078L) of 69%. For the same molecule, the “percent inhibition” value (CaV1.3-M1078V; 5 μM isradipine) was 78%, the inhibition at 5 µM (CaV1.2-I1183V) was 95% and the “reinstatement of alcohol- and cocaine-seeking” value [7] was “disrupt”. For the same molecule, the “percent inhibition” value (CaV1.3-T1081Y; 5 μM isradipine) was 1%, the Ki (CaV1.3 LTCCs) was 68 nM and the “fraction of 3H2-D11 binding not displaced” value (CaV1.3 LTCCs; displacement by isradipine) was ~ 20%. For the same molecule, the inhibition at 5 µM (CaV1.3-M1078K) was 88% and the inhibition at 5 µM (CaV1.2-V1063M) was 92%.
